Assay results published in ChEMBL document CHEMBL1143259, “Synthesis and antiplasmodial activity of new 4-aryl-2-trichloromethylquinazolines” (Bioorg Med Chem Lett, 2008).

Assays:
Plasmodium falciparum [1] = experiment: Antiplasmodial activity against chloroquinone-resistant Plasmodium falciparum W2; format: functional, organism-based
Plasmodium falciparum [2] = experiment: Antiplasmodial activity against chloroquinone-sensitive Plasmodium falciparum 3D7; format: functional, organism-based
HepG2 = experiment: Cytotoxicity against human HepG2 cells by MTT assay; format: cell-based
Summary of the method: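 HepG2 cells were seeded at 5 × 10³ cells/well in RPMI and pre-incubated for 24 h. Compound was added at various concentrations and incubated for 72 h. MTT (5 mg/mL in PBS) was then added in serum-free medium for 2 h at 37 °C in 6% CO₂. Formazan was dissolved in DMSO and A570 read against a 630 nm reference. Viability was expressed as % of untreated control, and the 50% cytotoxic concentration taken from the dose–response curve. Values are the mean of three independent experiments.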

[3] = (§1) Cytotoxicity against human THP1 cells by MTT assay; format: cell-based, THP-1; conditions: human, THP-1 cells; read-out: LC50 (the source's name)
Summary of the method: (§2)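 Cells seeded at 5 × 10³/well in RPMI and pre-incubated 24 h, then exposed to a range of compound concentrations for 72 h. MTT was added in serum-free medium for 2 h at 37 °C, and the formazan was dissolved in DMSO. Absorbance was read at 570 nm against a 630 nm reference. Viability was taken as % of untreated control, and IC50 came from the dose–response curve (mean of three independent experiments).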

THP-1 = experiment: as §1; format: cell-based; conditions: Homo sapiens, THP-1; summary of the method: as §2
[4] = Selectivity index, ratio of IC50 for human HepG2 cells to IC50 for Plasmodium falciparum W2; format: functional
Summary of the method: (§3)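 SI = human-cell IC50 divided by P. falciparum W2 IC50. Each IC50 is the mean of three independent experiments.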

[5] = Selectivity index, ratio of IC50 for human THP1 cells to IC50 for Plasmodium falciparum W2; format: functional, THP-1; summary of the method: as §3

Structure (SMILES)	IC50 (Plasmodium falciparum [1]) [µM]	IC50 (Plasmodium falciparum [2]) [µM]	IC50 (HepG2) [µM]	CC50 [3] [µM]	IC50 (THP-1) [µM]	Ratio IC50 [4]	Ratio IC50 [5]
ClC(Cl)(Cl)c1nc(-c2ccc3ccccc3c2)c2ccccc2n1	8.1	23.3	> 125	> 500	> 500	>15.4	>61.7
ClC(Cl)(Cl)c1nc(-c2ccco2)c2ccccc2n1	20.2	30	> 125	> 500	61.6	>6.2	3.1
COc1ccc(-c2nc(C(Cl)(Cl)Cl)nc3ccccc23)cc1	10.9	25	125	> 250	250	11.5	22.9
FC(F)(F)c1cccc(-c2nc(C(Cl)(Cl)Cl)nc3ccccc23)c1	40.4	36.6	> 125	> 500	78.6	>3.1	1.9
COc1cc(-c2nc(C(Cl)(Cl)Cl)nc3ccccc23)cc(OC)c1OC	28.9	23.3	> 125	> 250	> 250	>4.3	>8.7
Clc1nc(C(Cl)(Cl)Cl)nc2ccccc12	54.5	73.2	> 125	> 500	> 500	>2.3	>9.2
ClC(Cl)(Cl)c1nc(-c2ccccc2)c2ccccc2n1	8	20.4	> 125	> 500	125	>15.6	15.6
Cc1nc(-c2ccccc2)c2ccccc2n1	62.4	> 125	> 125	> 500	125	>2	2
Fc1ccc(-c2nc(C(Cl)(Cl)Cl)nc3ccccc23)cc1	2.5	3	> 125	500	125	>50	50
Cc1ccc(-c2nc(C(Cl)(Cl)Cl)nc3ccccc23)s1	8.7	24	25	125	50	2.9	5.7
Clc1ccc(-c2nc(C(Cl)(Cl)Cl)nc3ccccc23)cc1	4.7	2.2	> 125	> 500	73.2	>26.6	15.6
C/N=C(\NC)c1nc(-c2ccccc2)c2ccccc2n1.Cl	> 100	> 100	> 125	> 500	> 500	< 1.25	5
CCN(CC)CCCC(C)Nc1ccnc2cc(Cl)ccc12 (centres undefined) [CHLOROQUINE]	–	–	30	–	–	–	–
COc1cccc2c1C(=O)c1c(O)c3c(c(O)c1C2=O)C[C@@](O)(C(=O)CO)C[C@@H]3O[C@H]1C[C@H](N)[C@H](O)[C@H](C)O1 [DOXORUBICIN]	–	–	0.2	2.5	0.05	–	–
C[C@H]1c2cccc(O)c2C(=O)C2=C(O)[C@]3(O)C(=O)C(C(N)=O)=C(O)[C@@H](N(C)C)[C@@H]3[C@@H](O)[C@@H]21 [DOXYCYCLINE]	9	–	–	–	–	–	–
